For assay [1], the target named is T1, DhelOBP10 (Dastarcus helophoroides, UniProt A0A1I9HZP4).
T1 sequence (A0A1I9HZP4 20-220): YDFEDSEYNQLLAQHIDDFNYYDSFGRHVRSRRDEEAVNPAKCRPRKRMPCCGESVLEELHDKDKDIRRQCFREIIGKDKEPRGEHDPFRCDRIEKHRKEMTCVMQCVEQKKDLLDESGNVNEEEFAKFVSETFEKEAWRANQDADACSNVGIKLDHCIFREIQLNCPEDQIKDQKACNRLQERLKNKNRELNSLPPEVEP
As to the kind of experiment: Fluorescence-quenching spectra assay, DhelOBP10. Conditions: for quenching mechanism of the interaction with DhelOBP10: change of Ksv with temperature 289–298 K, neutral pH. In kind it is binding. Put shortly: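 Intrinsic fluorescence of 2 μM recombinant DhelOBP10 in 30 mM Tris-HCl (pH 7.4 or 5.0): excitation 289 nm, slits 15/10 nm, scan 300–500 nm. Ligand aliquots came from 1 mM stock, at 289 and 298 K. Ksv and Kq were taken from Stern–Volmer fits, Ka and n from double-log plots, and ΔG, ΔH, ΔS from thermodynamic equations to assign binding force.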

For assay [2], the target named is T1, DhelOBP10. As to the kind of experiment: Competitive fluorescence-binding assay with 1-NPN probe, recombinant DhelOBP10. Conditions: DhelOBP10 Ki (dissociation constant), 1-NPN competition, mean ± SEM. The essentials:
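Recombinant signal-peptide-free DhelOBP10 from E. coli (pET-32b; 1 mM IPTG induction, 12 h at 16°C), dialysed into Tris pH 7.4 or 5.0. […] Ligands (1 mM methanol stock) were added to 0–20 μM; Ki = IC50/(1+[1-NPN]/K1-NPN). Mean ± SEM.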

The target of assay [3] is T2, MaltOBP24 (Monochamus alternatus, UniProt A0A1I9HZN3).
T2 sequence (A0A1I9HZN3 1-169): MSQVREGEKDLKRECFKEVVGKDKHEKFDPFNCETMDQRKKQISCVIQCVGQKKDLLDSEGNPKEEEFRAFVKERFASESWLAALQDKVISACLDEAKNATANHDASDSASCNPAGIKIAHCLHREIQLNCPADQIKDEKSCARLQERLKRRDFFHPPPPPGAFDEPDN
As to the kind of experiment: Competitive fluorescence-binding assay with 1-NPN probe, recombinant MaltOBP24. Conditions: MaltOBP24 Ki (dissociation constant), 1-NPN competition, mean ± SEM.

The test system of assay [4] is MaltOBP24. Put plainly: Fluorescence-quenching spectra assay, MaltOBP24. Type of assay: binding, Monochamus alternatus. Conditions: for quenching mechanism of the interaction with MaltOBP24: change of Ksv with temperature 289–298 K, neutral pH.
The next assay has as its system D. helophoroides adults. As to the kind of experiment: Y-tube olfactometer binary choice assay, D. helophoroides adults. In kind it is in vivo, Dastarcus helophoroides. Particulars: untreated adults, in words. The essentials:
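Adults reared at 25°C on an artificial diet. RNAi: 4-day-old adults given 300 ng dsDhelOBP10 or dsGFP into the frons, with non-injected controls, and tested 4 days later. Y-tube with 15 cm stem, 12 cm arms at 75°, airflow 300 mL/min per arm. Odour was 10 µL of 100-fold paraffin-oil dilution on filter paper versus paraffin oil. Insects had 5 min; arms swapped; ≥60 insects (30 per sex), each tested once; Chi-square.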

A further assay deals with M. alternatus adults. Put plainly: Y-tube olfactometer binary choice assay, M. alternatus adults. In kind it is in vivo, Monochamus alternatus. Conditions: untreated adults, in words. The essentials: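 Field-collected adults kept singly at 25°C on fresh pine twigs. RNAi: 1 μg dsMaltOBP24 or dsGFP injected into the frons of 4-day-old adults under CO₂ narcosis, with non-injected controls, and tested 4 days later. Y-tube with 40 cm stem, 30 cm arms at 60°, airflow 300 mL/min. Odour was 10 µL of 100-fold paraffin-oil dilution versus paraffin oil. Insects had 5 min; ≥30 per sex, each tested once; Chi-square.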

Bounds are passed on as bounds.

Regarding `CC1=CC[C@@H]2[C@@H]3[C@H]1[C@@]2(C)CCCC3(C)C` [(+)-α-longipinene], the “quenching mechanism of the interaction with DhelOBP10” value on DhelOBP10 [1] is “dynamic quenching”.

For `C=C1CC[C@H]2O[C@]2(C)CC[C@@H]2[C@@H]1CC2(C)C` [(−)-caryophyllene oxide], the Ki – broadly, a measure of affinity in units of concentration, obtained from inhibition or displacement – came to 3.65 ± 0.34 µM at DhelOBP10 [2] (pH5.0), 15.7 ± 1.26 µM at DhelOBP10 [2] (pH7.4), 38.5 ± 3.44 µM at MaltOBP24 [3] (pH5.0) and 24.2 ± 1.94 µM on MaltOBP24 [3] (pH7.4).

As to `C=C1C2CCC(C2)C1(C)C` (centres unmarked) [camphene], the inhibition constant (Ki) at DhelOBP10 [2] (pH5.0) is 8.29 ± 1.99 µM; at DhelOBP10 [2] (pH7.4), 24.5 ± 2.44 µM; on MaltOBP24 [3] (pH5.0), more than 50 µM; at MaltOBP24 [3] (pH7.4), 22.1 ± 3.21 µM.

Take `CC12CCC(CC1=O)C2(C)C` (centres unmarked) [camphor]: the Ki at DhelOBP10 [2] (pH5.0) was 9.09 ± 1.7 µM; at DhelOBP10 [2] (pH7.4), 33.8 ± 1.04 µM; at MaltOBP24 [3] (pH5.0), more than 50 µM; at MaltOBP24 [3] (pH7.4), more than 50 µM.

For `C=CC(=C)CCC=C(C)C` [myrcene], the Ki on DhelOBP10 [2] (pH5.0) stood at 3.93 ± 0.71 µM; at DhelOBP10 [2] (pH7.4), 28.7 ± 1.12 µM; on MaltOBP24 [3] (pH5.0), 22.4 ± 2.29 µM; at MaltOBP24 [3] (pH7.4), 24.3 ± 3.95 µM.

As to `CC1=CCC(=C(C)C)CC1` [α-terpinolene], in the assay on MaltOBP24 [4] (MaltOBP24, pH 7.4, 289 K), the “Ka (apparent association constant)” value is on record as 5,449,703.40 L·mol^−1, the “Kq (bimolecular quenching constant)” value worked out at 2.5179e+12 L/mol/s and the “Ksv (quenching constant)” value is recorded as 25,179 ± 659.6 L·mol^−1. In addition, in the assay on MaltOBP24 [4] (MaltOBP24, pH 7.4, 298 K), the “Ka (apparent association constant)” value is on record as 2,525,092.74 L·mol^−1, the “Kq (bimolecular quenching constant)” value worked out at 2.0347e+12 L/mol/s and the “Ksv (quenching constant)” value was 20,347 ± 501.6 L·mol^−1. Further, the “quenching mechanism of the interaction with MaltOBP24” value with MaltOBP24 [4] is listed as “static quenching”. In addition, the “behavioral response of D. helophoroides adults in Y-tube” value in the assay on D. helophoroides adults is “did not show preference”. Further, the “behavioral response of M. alternatus adults in Y-tube” value with M. alternatus adults is “did not affect their behavior”. In addition, the “ΔS (entropy change)” value at DhelOBP10 [1] (DhelOBP10, pH 7.4) came to 36.31 J/mol. On DhelOBP10 [1] (DhelOBP10, pH 7.4, 289 K), the “Ka (apparent association constant)” value is given as 8,904.93 L·mol^−1, the “Kq (bimolecular quenching constant)” value turned out to be 5.736e+11 L/mol/s, the “Ksv (quenching constant)” value is 5,736 ± 153.1 L·mol^−1 and the “n (number of binding sites)” value amounted to 1.0321 ± 0.0670. The “ΔG (free energy change)” value on DhelOBP10 [1] (DhelOBP10, pH 7.4, 289 K) is −21,851.44 J·mol^−1. For the same compound, the “ΔH (enthalpy change)” value on DhelOBP10 [1] (DhelOBP10, pH 7.4, 289 and 298 K) was −11,356.86 J·mol^−1. Also, at DhelOBP10 [1] (DhelOBP10, pH 7.4, 298 K), the “Ka (apparent association constant)” value is given as 2,093.14 L·mol^−1, the “Kq (bimolecular quenching constant)” value was determined as 2.139e+11 L/mol/s, the “Ksv (quenching constant)” value is given as 2,139 ± 58.09 L·mol^−1 and the “n (number of binding sites)” value stood at 0.9823 ± 0.1034. Also, the “ΔG (free energy change)” value on DhelOBP10 [1] (DhelOBP10, pH 7.4, 298 K) was −18,944.55 J·mol^−1. In addition, the “quenching mechanism of the interaction with DhelOBP10” value at DhelOBP10 [1] was “static quenching”. Besides, the “main acting force between ligand and DhelOBP10” value at DhelOBP10 [1] (from signs of ΔH and ΔS) is reported as “electrostatic force”.

For the compound (+)-α-pinene, the “quenching mechanism of the interaction with MaltOBP24” value with MaltOBP24 [4] is on record as “dynamic quenching”.

The values are drawn from PMC9263996 (iScience, 2022).
